Data as given in ChEMBL document CHEMBL1122293, “Synthesis, evaluation of chemical reactivity, and murine antineoplastic activity of 2-hydroxy-5-(3,4-dichlorophenyl)-6,7-bis(hydroxymethyl)-2,3-dihydro-1H- pyrrolizine bis(2-propylcarbamate) and 2-acyloxy derivatives as potential water-soluble prodrugs” (J Med Chem, 1983).
Values after ≈ are worked out from the molar mass of the structure shown.

What was measured:
B16 [1] = assay: No. of cures on day 60 at 10 mg/kg (ip) against B16 melanocarcinoma in mice; type: functional, Mus musculus
Summary of the method: (§1)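 Female BDF1 mice given ip 0.5 mL of tumor brei (1.0 g tissue per 10 mL). Nine daily ip doses beginning 24 h later, as Klucel suspensions or a water/Tween-80 suspension. Acute toxicity scored day 5; survival read day 60. Cures counted per 10-animal group at day 60; weight difference reported as treated minus control (g).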

B16 [2] = assay: No. of cures on day 60 at 20 mg/kg (ip) against B16 melanocarcinoma in mice; type: functional, Mus musculus; summary of the method: as §1
B16 [3] = assay: No. of cures on day 60 at 40 mg/kg (ip) against B16 melanocarcinoma in mice; type: functional, Mus musculus; summary of the method: as §1
B16 [4] = assay: No. of cures on day 60 at 5 mg/kg (ip) against B16 melanocarcinoma in mice; type: functional, Mus musculus; summary of the method: as §1
B16 [5] = assay: No. of cures on day 60 at 80 mg/kg (ip) against B16 melanocarcinoma in mice; type: functional, Mus musculus; summary of the method: as §1
B16 [6] = assay: Median survival time of test animals compared to controls at 10 mg/kg (ip) against B16 melanocarcinoma in mice; type: functional, Mus musculus
Summary of the method: (§2)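 Female BDF1 mice received B16 tumor brei ip (0.5 mL of 1.0 g tissue per 10 mL). From 24 h later they got nine daily ip doses, suspended in Klucel or water/Tween-80. Acute toxicity was assessed on day 5 and survival was evaluated on day 60. The value is median survival as % T/C, with 10 mice per group and a positive control run in parallel.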

B16 [7] = assay: Median survival time of test animals compared to controls at 20 mg/kg (ip) against B16 melanocarcinoma in mice; type: functional, Mus musculus; summary of the method: as §2
B16 [8] = assay: Median survival time of test animals compared to controls at 40 mg/kg (ip) against B16 melanocarcinoma in mice; type: functional, Mus musculus; summary of the method: as §2
B16 [9] = assay: Median survival time of test animals compared to controls at 5 mg/kg (ip) against B16 melanocarcinoma in mice; type: functional, Mus musculus; summary of the method: as §2
B16 [10] = assay: Median survival time of test animals compared to controls at 80 mg/kg (ip) against B16 melanocarcinoma in mice; type: functional, Mus musculus; summary of the method: as §2
B16 [11] = assay: Weight difference at 10 mg/kg (ip)against B16 melanocarcinoma in mice; type: functional, Mus musculus; summary of the method: as §1
B16 [12] = assay: Weight difference at 20 mg/kg (ip)against B16 melanocarcinoma in mice; type: functional, Mus musculus; summary of the method: as §1
B16 [13] = assay: Weight difference at 40 mg/kg (ip)against B16 melanocarcinoma in mice; type: functional, Mus musculus; summary of the method: as §1
B16 [14] = assay: Weight difference at 5 mg/kg (ip)against B16 melanocarcinoma in mice; type: functional, Mus musculus; summary of the method: as §1
B16 [15] = assay: Weight difference at 80 mg/kg (ip) against B16 melanocarcinoma in mice; type: functional, Mus musculus; summary of the method: as §1
P388 [16] = assay: Weight difference at 80 mg/kg (ip)against P388 Lymphocytic Leukemia in mice; type: functional, Mus musculus
Summary of the method: (§3)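 Male CDF1 mice inoculated ip with P388 leukemia cells. Nine daily ip doses beginning 24 h later, as suspensions in Klucel or water. Acute toxicity evaluated day 5. Weight difference reported as treated minus control (g).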

P388 [17] = assay: Median survival time of test animals compared to controls at 10 mg/kg (ip) against P388 Lymphocytic Leukemia in mice; type: functional, Mus musculus
Summary of the method: (§4)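 P388 leukemia cells were given ip to male CDF1 mice. Dosing started 24 h later: nine daily ip doses given as suspensions in Klucel (hydroxypropylcellulose) or in water. Toxicity day was day 5 and evaluation was on day 30. The value is % T/C of median survival time against untreated controls, with a parallel positive-control arm.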

P388 [18] = assay: Median survival time of test animals compared to controls at 2.5 mg/kg (ip) against P388 Lymphocytic Leukemia in mice; type: functional, Mus musculus
Summary of the method: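 P388 leukemia cells given ip to male CDF1 mice; ip dosing began 24 h later, nine daily doses, as suspensions in Klucel (hydroxypropylcellulose) or water. Acute toxicity checked on day 5. Survival read on day 30 as median survival time of treated versus control mice (% T/C). Weight difference is treated minus control, in grams.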

P388 [19] = assay: Median survival time of test animals compared to controls at 20 mg/kg (ip) against P388 Lymphocytic Leukemia in mice; type: functional, Mus musculus; summary of the method: as §4
P388 [20] = assay: Median survival time of test animals compared to controls at 40 mg/kg (ip) against P388 Lymphocytic Leukemia in mice; type: functional, Mus musculus; summary of the method: as §4
P388 [21] = assay: Median survival time of test animals compared to controls at 5 mg/kg (ip) against P388 Lymphocytic Leukemia in mice; type: functional, Mus musculus; summary of the method: as §4
P388 [22] = assay: Median survival time of test animals compared to controls at 80 mg/kg (ip) against P388 Lymphocytic Leukemia in mice; type: functional, Mus musculus; summary of the method: as §4
P388 [23] = assay: Log of the tumor cell population at the end of treatment at 10 mg/kg (ip) against P388 Lymphocytic Leukemia in mice; type: functional, Mus musculus
P388 [24] = assay: Log of the tumor cell population at the end of treatment at 20 mg/kg (ip) against P388 Lymphocytic Leukemia in mice; type: functional, Mus musculus
P388 [25] = assay: Log of the tumor cell population at the end of treatment at 40 mg/kg (ip) against P388 Lymphocytic Leukemia in mice; type: functional, Mus musculus
P388 [26] = assay: Log of the tumor cell population at the end of treatment at 5 mg/kg (ip) against P388 Lymphocytic Leukemia in mice; type: functional, Mus musculus
P388 [27] = assay: Log of the tumor cell population at the end of treatment at 80 mg/kg (ip) against P388 Lymphocytic Leukemia in mice; type: functional, Mus musculus
P388 [28] = assay: Weight difference at 5 mg/kg (ip)against P388 Lymphocytic Leukemia in mice; type: functional, Mus musculus; summary of the method: as §3
P388 [29] = assay: Weight difference at 10 mg/kg (ip)against P388 Lymphocytic Leukemia in mice; type: functional, Mus musculus; summary of the method: as §3
P388 [30] = assay: Weight difference at 2.5 mg/kg (ip)against P388 Lymphocytic Leukemia in mice; type: functional, Mus musculus; summary of the method: as §3
P388 [31] = assay: Weight difference at 20 mg/kg (ip)against P388 Lymphocytic Leukemia in mice; type: functional, Mus musculus; summary of the method: as §3
[32] = Water solubility of the compound; type: ADME; details: read-out: S
Summary of the method: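 Excess bis(carbamate) (30-60 mg) in 2 mL distilled water, vortexed 10 min, filtered through Teflon wool and diluted. UV absorbance read at 291 nm. Concentration from a linear Beer's law calibration made with a salt standard (r = 0.998).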

P388 [33] = assay: Weight difference at 40 mg/kg (ip)against P388 Lymphocytic Leukemia in mice; type: functional, Mus musculus; summary of the method: as §3
P388 [34] = assay: Weight difference at 50 mg/kg (ip)against P388 Lymphocytic Leukemia in mice; type: functional, Mus musculus
Summary of the method: (§5)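 Male CDF1 mice given 6×10^6 leukemia cells ip. Five daily ip doses beginning 24 h later, as Klucel suspension or aqueous solution. Acute toxicity on day 5; survival assessed on day 30. Weight difference reported as treated minus control (g).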

P388 [35] = assay: Median survival time of test animals compared to controls at 100 mg/kg (ip) against P388 Lymphocytic Leukemia in mice; type: functional, Mus musculus
Summary of the method: (§6)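 P388 leukemia cells were inoculated ip into male CDF1 mice. Treatment began 24 h later, given ip as five daily doses, either as a Klucel (hydroxypropylcellulose) suspension or as an aqueous solution. Acute toxicity was assessed on day 5 and results were read on day 30. The value is median survival of treated versus control mice, as % T/C.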

P388 [36] = assay: Median survival time of test animals compared to controls at 12.5 mg/kg (ip) against P388 Lymphocytic Leukemia in mice; type: functional, Mus musculus
Summary of the method: (§7)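 P388 leukemia cells inoculated ip into male CDF1 mice; ip treatment started 24 h later, five daily doses, as Klucel (hydroxypropylcellulose) suspension or aqueous solution. Acute toxicity on day 5. Day-30 median survival of treated versus control mice expressed as % T/C. Weight difference is treated minus control, in grams.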

P388 [37] = assay: Median survival time of test animals compared to controls at 25 mg/kg (ip) against P388 Lymphocytic Leukemia in mice; type: functional, Mus musculus; summary of the method: as §6
P388 [38] = assay: Median survival time of test animals compared to controls at 50 mg/kg (ip) against P388 Lymphocytic Leukemia in mice; type: functional, Mus musculus; summary of the method: as §6
P388 [39] = assay: Log of the tumor cell population at the end of treatment at 100 mg/kg (ip) against P388 Lymphocytic Leukemia in mice; type: functional, Mus musculus
P388 [40] = assay: Log of the tumor cell population at the end of treatment at 12.5 mg/kg (ip) against P388 Lymphocytic Leukemia in mice; type: functional, Mus musculus
P388 [41] = assay: Log of the tumor cell population at the end of treatment at 25 mg/kg (ip) against P388 Lymphocytic Leukemia in mice; type: functional, Mus musculus
P388 [42] = assay: Log of the tumor cell population at the end of treatment at 50 mg/kg (ip) against P388 Lymphocytic Leukemia in mice; type: functional, Mus musculus
P388 [43] = assay: Weight difference at 25 mg/kg (ip)against P388 Lymphocytic Leukemia in mice; type: functional, Mus musculus; summary of the method: as §5
P388 [44] = assay: Weight difference at 100 mg/kg (ip)against P388 Lymphocytic Leukemia in mice; type: functional, Mus musculus; summary of the method: as §5
P388 [45] = assay: Weight difference at 12.5 mg/kg (ip)against P388 Lymphocytic Leukemia in mice; type: functional, Mus musculus; summary of the method: as §7

SMILES: CC(C)NC(=O)OCc1c(COC(=O)NC(C)C)c(-c2ccc(Cl)c(Cl)c2)n2c1CC(OC(=O)CN(C)C)C2 (centres undefined)
- Cures (B16 [1]): 0
- Cures (B16 [2]): 0
- Cures (B16 [3]): 1
- Cures (B16 [4]): 0
- Cures (B16 [5]): 0
- T/C (B16 [6]): 152%
- T/C (B16 [7]): 152%
- T/C (B16 [8]): 174%
- T/C (B16 [9]): 106%
- T/C (B16 [10]): <100%
- Weight change (B16 [11]): 0.2 T-C
- Weight change (B16 [12]): 0.5 g
- Weight change (B16 [13]): -0.8 g
- Weight change (B16 [14]): 0.2 g
- Weight change (B16 [15]): -1.5 g
- Weight change (P388 [16]): -3.4 g
- T/C (P388 [17]): 128%
- Log cell kill (P388 [18]): -1.96
- T/C (P388 [18]): 101%
- T/C (P388 [19]): 146%
- T/C (P388 [20]): 144%
- T/C (P388 [21]): 117%
- T/C (P388 [22]): 110%
- Log cell kill (P388 [23]): -1.61
- Log cell kill (P388 [24]): -1.37
- Log cell kill (P388 [25]): -1.41
- Log cell kill (P388 [26]): -1.76
- Log cell kill (P388 [27]): -1.84
- Weight change (P388 [28]): -1.3 g
- Weight change (P388 [29]): -2 g
- Weight change (P388 [30]): 0.1 g
- Weight change (P388 [31]): -1.9 g
- solubility [32]: 0.0196 mM (≈ 11.4 µg/mL)
- Weight change (P388 [33]): -3.1 g
- half-life (Half life was determined): 4.13 h

SMILES: CC(C)NC(=O)OCc1c(COC(=O)NC(C)C)c(-c2ccc(Cl)c(Cl)c2)n2c1CC(OC(=O)CCC(=O)O)C2.CN(C)c1ccncc1 (centres undefined)
- Weight change (P388 [34]): -2.2 g
- T/C (P388 [35]): 125%
- T/C (P388 [36]): 106%
- T/C (P388 [37]): 107%
- T/C (P388 [38]): 111%
- Log cell kill (P388 [39]): -1.08
- Log cell kill (P388 [40]): -1.45
- Log cell kill (P388 [41]): -1.44
- Log cell kill (P388 [42]): -1.39
- Weight change (P388 [43]): -1.2 g
- Weight change (P388 [44]): -1.8 g
- Weight change (P388 [45]): -1.3 g
- solubility [32]: 30 mM
- half-life (Half life was determined): 2.55 h
